Rows were chosen to be rich in hits. Some 2.3% of all compounds tested hit in one or more screens of this group.
TRPC4 potent = allosteric potentiators of mouse TRPC4 channel. 310,000 tested, 0.42% active. B-score at 10 µM. AID 2227. HEK293 TRPC4beta/mu-opioid, DAMGO EC20, Fluo-4 Ca2+ flux; active compounds read high;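 active means B-score of calcium response area above 5 SD of library B-scores, with initial fluorescence ratio within 5 SD of library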;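 further: B-score of integrated fluorescence ratio over time as area under calcium response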
DNA FID counter = fluorescent intercalator displacement, NS3 helicase counter-screen; DNA fluorescent intercalator displacement, fluorescence; inhibition, % at 7.9 µM; 290,000 tested, 0.17% active; in the data active means inhibition above about 37%;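 further: 0% = vehicle and 100% = reference compound; higher means more ethidium bromide displaced from hairpin DNA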
TRPC4 block = inhibitors of mouse TRPC4 channel. Q9QUQ5. HEK293 TRPC4beta/mu-opioid, DAMGO-evoked Fluo4 calcium flux; active compounds read low. B-score at 10 µM. 300,000 tested, 0.39% active. AID 2247;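 active means B-score over 3 SD under the library average, no early fluorescence shift, positive overall ratio signal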
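Signal: kinetic Fluo4 fluorescence imaging of calcium influx. Material: stable TRPC4beta/mu-opioid receptor HEK293 cells. Probe or stimulus: DAMGO in two steps, submaximal then maximal.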
TRPC6 activator = mouse TRPC6 channel activation; HEK293-TRPC6 membrane potential dye fluorescence; active compounds read high; Q61143; AID 2550; B-score at 10 µM; 310,000 tested, 0.13% active;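 active means B-score of the integrated fluorescence ratio above library mean plus 3 SD, and starting fluorescence ratio within library mean plus 5 SD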;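 further: higher score means more depolarization so channel activation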
Target sequence (Q61143 whole entry, looked up): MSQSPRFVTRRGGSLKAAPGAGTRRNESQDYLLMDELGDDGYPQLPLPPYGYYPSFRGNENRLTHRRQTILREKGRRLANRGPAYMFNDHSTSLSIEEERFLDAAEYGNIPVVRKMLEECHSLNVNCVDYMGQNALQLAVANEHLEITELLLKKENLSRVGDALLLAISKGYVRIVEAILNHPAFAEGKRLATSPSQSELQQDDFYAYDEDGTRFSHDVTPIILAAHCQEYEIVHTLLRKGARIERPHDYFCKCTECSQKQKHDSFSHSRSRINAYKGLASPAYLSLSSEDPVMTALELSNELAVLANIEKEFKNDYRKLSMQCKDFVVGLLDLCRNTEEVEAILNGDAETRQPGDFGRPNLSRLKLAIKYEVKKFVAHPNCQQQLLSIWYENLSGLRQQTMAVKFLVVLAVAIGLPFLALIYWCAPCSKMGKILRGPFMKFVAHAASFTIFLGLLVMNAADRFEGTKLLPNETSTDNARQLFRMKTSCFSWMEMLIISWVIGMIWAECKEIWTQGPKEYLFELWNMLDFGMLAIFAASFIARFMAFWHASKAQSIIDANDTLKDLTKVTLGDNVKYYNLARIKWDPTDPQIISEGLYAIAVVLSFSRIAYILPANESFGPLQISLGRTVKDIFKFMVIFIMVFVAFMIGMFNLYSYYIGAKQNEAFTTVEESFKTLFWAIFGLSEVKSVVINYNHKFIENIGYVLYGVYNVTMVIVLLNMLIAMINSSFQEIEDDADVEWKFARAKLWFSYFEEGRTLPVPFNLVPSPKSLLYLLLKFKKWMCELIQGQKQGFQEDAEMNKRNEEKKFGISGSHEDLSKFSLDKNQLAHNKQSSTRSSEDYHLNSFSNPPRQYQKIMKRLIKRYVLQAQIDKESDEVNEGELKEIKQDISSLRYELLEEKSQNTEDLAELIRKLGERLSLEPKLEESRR
TRPC6 inhibitor = blocks the mouse TRPC6 cation channel; HEK293-TRPC6, membrane potential dye, ACh-evoked depolarization; active compounds read low; B-score at 10 µM; 310,000 tested, 1.1% active; AID 2553;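 active means B-score under library mean minus 3 SD, initial fluorescence not abnormally high, positive integrated signal ratio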;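 further: B-score derived from integrated fluorescence ratio over the kinetic read; more negative B-score means stronger inhibition of depolarization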
TRPC4 act = opens the mouse TRPC4 cation channel. HEK293 TRPC4beta/mu-opioid, Fluo4 calcium fluorescence; active compounds read high. B-score at 10 µM. AID 2237. Q9QUQ5. 310,000 tested, 0.49% active;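 active means B-score above 5 SD of library B-scores, and initial fluorescence ratio not above library mean plus 5 SD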;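 further: positive B-score marks a calcium rise read as TRPC4 activation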
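Assay system: HEK293 stable line with TRPC4beta plus mu-opioid receptor; schedule: 45 min room-temperature Fluo4 loading, 110 s read; technique: kinetic Fluo4 calcium fluorescence; evaluation: integrated baseline-normalised fluorescence ratio, converted to per-well B score; controls: buffer (low) and maximal DAMGO (high)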
TRPC4 sel inh 2 = second selectivity test of TRPC6 inhibitors: effect on mouse TRPC4 | shares compounds with TRPC6 inhibitor | HEK293 TRPC4/MOR, membrane potential dye fluorescence; channel activated by saturating DAMGO dose | inhibition, % at 10 µM | 920 tested, 42% active;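 active means compounds whose fluorescence signal differed from control wells by over 3 SD, either direction, in both duplicate plates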
TRPC4 spec = mouse TRPC4 off-target activity of TRPC6 inhibitors. AID 2777. HEK293 TRPC4/mu-opioid, membrane potential fluorescence. shares compounds with TRPC6 inhibitor. 920 tested, 61% active. activity change, negative = inhibition, % at 10 µM;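 active means rise or fall in signal beyond 3 SD of buffer-only wells in both replicate plates, either sign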;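 further: integrated kinetic ratio of fluorescence range over baseline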
HEK293 MPD ctr 2-1 = parental HEK293 nonspecific activity of TRPC6 inhibitors, second screen. signal change vs control, % at 10 µM. 920 tested, 31% active. parental HEK293 membrane potential dye fluorescence; maximal acetylcholine challenge after compound addition. AID 2779. shares compounds with TRPC6 inhibitor;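 active means membrane potential signal moving either way by over 3 SD of the maximum-effect control, in both duplicate plates, meaning non-specific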
HEK293 MPD ctr-1 = checks TRPC6 inhibitor effects in parental HEK293 cells | 920 tested, 60% active | shares compounds with TRPC6 inhibitor | membrane potential signal change, % at 10 µM | AID 2780 | parental HEK293 membrane potential dye fluorescence;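 active means membrane potential signal shifting up or down by more than 3 SD of buffer-only wells, on both duplicate plates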
HEK293 MPD ctr-2 = parental HEK293 nonspecific activity of TRPC6 modulators; AID 488924; membrane potential dye fluorescence; shares compounds with TRPC6 inhibitor; membrane potential signal change, % at 10 µM; 2,400 tested, 51% active;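 active means membrane potential signal moves up or down beyond 5 SD from buffer-only wells, on both duplicate plates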
HEK293 MPD ctr 2-2 = second check of TRPC6 modulator effects in parental HEK293 cells | shares compounds with TRPC6 inhibitor | membrane potential dye fluorescence; after compound, maximal acetylcholine stimulation | inhibition, % at 10 µM | 2,400 tested, 14% active | AID 488926;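 active means membrane potential signal drops by more than 5 SD from the mean control signal, in both duplicate plates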;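 further: plate controls were acetylcholine ECmax control wells for no effect and buffer only wells for full effect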
TRPC4 ctr mod = mouse TRPC4 off-target activity of TRPC6 modulators; percent change from control (negative = decrease, positive = increase), % at 10 µM; 2,400 tested, 69% active; shares compounds with TRPC6 inhibitor; HEK293 TRPC4/mu-opioid, membrane potential fluorescence;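 active means membrane potential signal moved up or down beyond 5 SD of buffer control wells, in both duplicate plates, actives on both sides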;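 further: plate controls were assay buffer wells for no effect and DAMGO maximal-effect wells for full effect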
TRPC4/MOR inh 2 = mouse TRPC4 off-target activity of TRPC6 modulators, second screen. shares compounds with TRPC6 inhibitor. HEK293 TRPC4/mu-opioid, membrane potential dye fluorescence; stimulated with maximal-effect DAMGO. inhibition, % at 10 µM. 2,400 tested, 55% active;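 active means drop in membrane potential signal beyond 5 SD of the control wells in both duplicate plates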;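 further: TRPC4 counter screen for TRPC6 hits run under conditions tuned for TRPC6 not TRPC4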
TRPC6 block conf = confirmation of mouse TRPC6 inhibitors; shares compounds with TRPC6 inhibitor; HEK293-TRPC6, membrane potential dye, ACh-evoked depolarization; inhibition, % at 10 µM; 3,300 tested, 43% active; AID 488960;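 active means fluorescence ratio falls more than 5 SD below the full-stimulation control mean, in both duplicate runs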;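 further: integrated fluorescence ratio of peak minus minimum over baseline after agonist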
TRPC6 act conf = confirmation of mouse TRPC6 activators | shares compounds with TRPC6 inhibitor | HEK293-TRPC6 membrane potential dye fluorescence, FDSS | activation, % at 10 µM | 2,800 tested, 11% active | AID 488961;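 active means ratio signal rise beyond 5 SD above unstimulated control wells' mean, seen in both duplicate runs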;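 further: plate controls were buffer EC0 wells for no effect and acetylcholine ECmax response for full effect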
An asterisk follows results filed as active.

`CCN(CC)CCSc1nnc2c3ccccc3n(Cc3ccccc3)c2n1` gave TRPC4 potent inactive, DNA FID counter 11, TRPC4 block inactive, TRPC6 activator inactive, TRPC6 inhibitor -8.2*, TRPC4 act inactive, TRPC4 sel inh 2 21%*, TRPC4 spec 12%*, HEK293 MPD ctr 2-1 inactive, HEK293 MPD ctr-1 -230%*, TRPC6 block conf 66%* and TRPC6 act conf inactive.
O=C(NCCc1ccccc1)C1=CCN(S(=O)(=O)c2ccccc2)CC1 was read as TRPC4 potent inactive, DNA FID counter -24, TRPC4 block inactive, TRPC6 activator inactive, TRPC6 inhibitor inactive and TRPC4 act inactive.
For Cc1cccn2c(=O)c3cc(C#N)c(=N)n(Cc4ccncc4)c3nc12 the results were TRPC4 potent inactive, DNA FID counter 0, TRPC4 block inactive, TRPC6 activator inactive, TRPC6 inhibitor -5.7*, TRPC4 act inactive, HEK293 MPD ctr-2 -168%*, HEK293 MPD ctr 2-2 inactive, TRPC4 ctr mod -30%*, TRPC4/MOR inh 2 inactive, TRPC6 block conf inactive and TRPC6 act conf inactive.
`CC(C)c1ccc(N2C(=O)CC(Sc3nc4ccccc4o3)C2=O)cc1` (configuration not stated) gave TRPC4 potent inactive, DNA FID counter -21, TRPC4 block inactive, TRPC6 activator inactive, TRPC6 inhibitor -7.4*, TRPC4 act inactive, TRPC4 sel inh 2 inactive, TRPC4 spec inactive, HEK293 MPD ctr 2-1 inactive, HEK293 MPD ctr-1 inactive, TRPC6 block conf inactive and TRPC6 act conf inactive.
`COc1ccc(N/C(N)=N/c2nc(C)cc(C)n2)c(OC)c1` gave TRPC4 potent inactive, DNA FID counter -8, TRPC4 block inactive, TRPC6 activator inactive, TRPC6 inhibitor -5.1*, TRPC4 act inactive, HEK293 MPD ctr-2 -86%*, HEK293 MPD ctr 2-2 inactive, TRPC4 ctr mod -12%*, TRPC4/MOR inh 2 inactive, TRPC6 block conf inactive and TRPC6 act conf inactive.
`O=C(CNC(=O)c1ccco1)OCC(=O)c1ccc(Br)cc1` gave TRPC4 potent inactive, DNA FID counter -3, TRPC4 block inactive, TRPC6 activator inactive, TRPC6 inhibitor -5.3*, TRPC4 act inactive, HEK293 MPD ctr-2 inactive, HEK293 MPD ctr 2-2 inactive, TRPC4 ctr mod inactive, TRPC4/MOR inh 2 inactive, TRPC6 block conf inactive and TRPC6 act conf inactive.
`Cc1cccc(N(C(=O)CNC(=O)c2ccco2)C(C(=O)NC2CCCC2)c2cccnc2)c1C` (configuration not stated) gave TRPC4 potent inactive, DNA FID counter -35, TRPC4 block inactive, TRPC6 activator inactive, TRPC6 inhibitor inactive and TRPC4 act inactive.
For CC1CCN(S(=O)(=O)c2cn(CC(=O)N3CCN(c4cccc(C(F)(F)F)c4)CC3)cn2)CC1 the results were TRPC4 potent inactive, DNA FID counter -53, TRPC4 block inactive, TRPC6 activator inactive, TRPC6 inhibitor inactive and TRPC4 act inactive.
Cc1cccc(NS(=O)(=O)c2ccc(C(=O)N3CCC3)cc2)c1C was read as TRPC4 potent inactive, TRPC4 block inactive, TRPC6 activator inactive, TRPC6 inhibitor inactive and TRPC4 act inactive.
`c1csc(COc2ccccc2CNC2CCCCC2)c1` gave TRPC4 potent inactive, DNA FID counter 9, TRPC4 block -10*, TRPC6 activator 13*, TRPC6 inhibitor -11*, TRPC4 act inactive, HEK293 MPD ctr-2 514%*, HEK293 MPD ctr 2-2 120%*, TRPC4 ctr mod 109%*, TRPC4/MOR inh 2 90%*, TRPC6 block conf 111%* and TRPC6 act conf 163%*.
For CC(C)c1ccc(C(=O)NCCCN2CCOCC2)cc1 the results were TRPC4 potent inactive, DNA FID counter 7, TRPC4 block inactive, TRPC6 activator inactive, TRPC6 inhibitor inactive and TRPC4 act inactive.
For CCN(CC)CCSc1nnc2c3cc(F)ccc3n(Cc3ccccc3)c2n1 the results were TRPC4 potent inactive, DNA FID counter -4, TRPC4 block inactive, TRPC6 activator inactive, TRPC6 inhibitor -5.9*, TRPC4 act inactive, HEK293 MPD ctr-2 -78%*, HEK293 MPD ctr 2-2 inactive, TRPC4 ctr mod inactive, TRPC4/MOR inh 2 78%*, TRPC6 block conf inactive and TRPC6 act conf inactive.
`c1ccc(N2CCN(CC3CCCCC3)CC2)cc1` gave TRPC4 potent inactive, DNA FID counter -2, TRPC4 block inactive, TRPC6 activator inactive, TRPC6 inhibitor inactive and TRPC4 act inactive.
Cc1ccc(S(=O)(=O)Cc2ccc(C(=O)N3CCN(c4cc(C)ccc4C)CC3)o2)cc1 was read as TRPC4 potent inactive, DNA FID counter 3, TRPC4 block inactive, TRPC6 activator inactive, TRPC6 inhibitor inactive and TRPC4 act inactive.
